In PMC2606940 (The Journal of General Physiology, 2009):
Substitutions are numbered along the chain they refer to. Counter-ions that a name gives are not always drawn.

Tests used:
CLC-0 E166A mutant = target: T1, CLC-0 E166A mutant (Torpedo marmorata, UniProt P21564, C212S/E166A); type: cell-based; conditions: for K1/2 (range in words): −140 mV (Fig. 10 C)
T1 sequence (P21564 1-805 E166A/C212S): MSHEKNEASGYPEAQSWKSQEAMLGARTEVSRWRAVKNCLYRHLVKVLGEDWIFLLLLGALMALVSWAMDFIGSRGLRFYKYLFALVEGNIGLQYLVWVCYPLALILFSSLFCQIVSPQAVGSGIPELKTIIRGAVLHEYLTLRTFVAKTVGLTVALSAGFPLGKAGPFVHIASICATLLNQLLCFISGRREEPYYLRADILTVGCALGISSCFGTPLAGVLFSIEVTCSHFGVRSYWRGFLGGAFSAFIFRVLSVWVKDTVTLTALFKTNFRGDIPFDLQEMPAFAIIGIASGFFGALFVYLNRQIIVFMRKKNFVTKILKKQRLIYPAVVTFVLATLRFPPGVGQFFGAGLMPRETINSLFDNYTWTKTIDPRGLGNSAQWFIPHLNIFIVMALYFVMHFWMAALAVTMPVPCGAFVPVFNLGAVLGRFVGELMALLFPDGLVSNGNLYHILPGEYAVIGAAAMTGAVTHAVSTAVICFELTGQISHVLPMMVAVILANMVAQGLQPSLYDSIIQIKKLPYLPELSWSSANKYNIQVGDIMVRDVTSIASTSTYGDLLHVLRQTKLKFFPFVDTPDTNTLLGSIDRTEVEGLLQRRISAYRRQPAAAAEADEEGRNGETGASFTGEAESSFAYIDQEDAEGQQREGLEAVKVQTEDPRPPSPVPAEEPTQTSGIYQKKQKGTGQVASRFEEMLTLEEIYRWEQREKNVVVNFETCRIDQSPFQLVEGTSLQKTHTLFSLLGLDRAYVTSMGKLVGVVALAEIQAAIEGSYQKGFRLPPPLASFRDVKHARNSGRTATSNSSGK
In short: (§1)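 HEK293 cells expressed C212S-background CLC-0 mutants and were recorded 1–3 d post-transfection as inside-out patches in symmetrical 130 mM NaCl, 10 mM HEPES, pH 7.4. CPA, fatty acids or alkyl sulfates flowed continuously on the cytoplasmic side. C10–C12 compounds were diluted into bath solution from 10 mM DMSO stocks. Test steps ran from +80 to −160 mV after a +80 mV prepulse. Steady-state current was normalized to the mean of pre- and post-blocker controls, and a Langmuir K1/2 was taken at each voltage from ~4–6 patches.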

CLC-0 E166Q mutant = target: T2, CLC-0 E166Q mutant (Torpedo marmorata, UniProt P21564, C212S/E166Q); type: cell-based; conditions: 5 μM SDS
T2 sequence (P21564 1-805 E166Q/C212S): T1 sequence (P21564 1-805 E166A/C212S) with A166Q
In short: as §1

| Compound | blocking affinity (in words) (CLC-0 E166A mutant) | K1/2 (range in words) (CLC-0 E166A mutant) | also measured |
| --- | --- | --- | --- |
| CS(=O)(=O)SCCS(=O)(=O)O [2-sulfonatoethyl MTS] | lower affinities than that observed with SDS | – | – |
| CS(=O)(=O)SCCCCCS(=O)(=O)O [5-sulfonatopentyl MTS] | lower affinities than that observed with SDS | – | – |
| CCCCCCCCO [Octanol] | low affinity | – | voltage dependence of the block (CLC-0 E166A mutant): no voltage dependence |
| CCCCCCCCCCCCOS(=O)(=O)O [SDS, dodecyl sulfate] | high affinity | – | block of current (CLC-0 E166A mutant; 5 μM SDS, −160 mV): ~50%; effect on current (CLC-0 E166Q mutant): very limited effect |
| CCCC(=O)O [butyrate] | – | mM range | – |
| CCCCCCCCCC(=O)O [decanoate] | – | low μM range | – |
| CCCCCCCCCCCC(=O)O [dodecanoate] | – | low μM range | – |
| CCC(=O)O [propionate] | – | mM range | – |
